From PubChem BioAssay
Only a selection was taken, and hits are over-represented in it overall.
HUVEC prolif 384 = blocks proliferation of human endothelial cells | AID 648 | HUVEC proliferation, CellTiter-Glo luminescence, 72 h; stronger effect = lower value | actives 1.1% (n = 86,000) | viability, % at 10 µM (by protocol);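 active = viability at or below 30%; inactive = viability above 30%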;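 note: 100% = median luminescence of DMSO-only cell control wells on each plate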
H69AR growth 86K = growth inhibitors of human H69AR lung tumor cells; viability, % at 10 µM; H69AR lung tumor viability, ATP luminescence, 72 h; stronger effect = lower value; actives 6% (n = 85,000);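 active = viability at or below 40%; inactive = viability above 40%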;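 note: multidrug resistant small cell line overexpressing MRP-1 efflux transporter; 100% = mean luminescence of untreated control wells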
Lung fibro prol = blocks proliferation of human lung fibroblasts; LL 47 human lung fibroblast viability, ATP luminescence; stronger effect = lower value; viability, % at 10 µM; actives 1.1% (n = 85,000); AID 719;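 active = viability at or below 50% in the single dose screen; inactive = viability above 50%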;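 note: compound exposure lasted 72 h before the ATP readout; 100% = median luminescence of untreated cell-only wells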
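test system = LL 47 human lung fibroblasts | amount = 1,150 fibroblasts seeded per well | medium = 15% FBS in IMEM | times = overnight cell rest, 72 h compound treatment at 37 °C | measured by = CellTiter-Glo luminescence measuring cellular ATP | read-out = viability percentage against median untreated-cell control | benchmarks = cell-only wells, no compound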
bCat KO growth = beta-catenin-lacking colon tumor cell growth suppression; HCT116 beta-catenin knockout viability, CellTiter-Glo, 60 h; stronger effect = lower value; actives 1.5% (n = 140,000); viability, % at 10 µM;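 active = viability at or under a set limit, the compound median less 4 SD, cut at about 6% in these data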;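 note: 0% = Hyamine 1622 control at 20 µM and 100% = untreated cell control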
PTEN del growth = PTEN-deleted cell growth suppression; HCT116 PTEN-null viability, CellTiter-Glo, 60 h; stronger effect = lower value; viability, % at 10 µM; actives 1.2% (n = 140,000);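 active = viability at or below a set limit, 4 SD under the median of all tested compounds, cut at about 3.7% in these data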;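 note: PTEN knockout HCT116 line with beta catenin targeted HCT116 as companion control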
Active calls of the source: *; nt = no result shown.

SMILES	HUVEC prolif 384	H69AR growth 86K	Lung fibro prol	bCat KO growth	PTEN del growth
CCOc1ccc(C2/C(=C(\O)c3c(C)[nH]c(C(=O)OC)c3C)C(=O)C(=O)N2CCN(C)C)cc1 (stereo unspecified)	105	92	90	0.7*	0.7*
CC(C)NC(=O)c1sc2nc(-c3cccs3)cc(-c3cccs3)c2c1N	74	76	96	95	101
CC(C)CC(=O)NCCCCc1ccccc1	nt	nt	nt	90	83
Cc1cccc(S(=O)(=O)c2c(N)n(/N=C/c3ccccc3)c3nc4ccccc4nc23)c1	99	44	93	53	53
O=C(CC(c1cccs1)S(=O)(=O)c1ccccc1)c1ccc(F)cc1 (stereo unspecified)	nt	nt	nt	35	26
CC(C)OC(=O)c1nnc(Cc2ccc(F)cc2)o1	101	106	99	101	101
N#CC1=C(N)C(C#N)(C#N)C2(CCC3(CC2)OCCO3)C2CC3(CC=C12)OCCO3 (stereo unspecified)	94	97	108	91	92
Cc1ccc(C)c(CSc2nnc([C@@H](N)C(C)C)o2)c1	95	90	105	109	106
COc1ccccc1-c1cc(C(F)(F)F)nc(S(=O)(=O)CCCC(=O)Nc2cc(C)on2)n1	nt	nt	nt	4.0*	2.0*
N#CC(C#N)=C(Nc1ccc(F)cc1)SCc1cccc(F)c1	nt	nt	nt	15	13
O=C(Nc1ccccc1-c1nc2ccccc2s1)c1ccco1	46	37*	83	71	65
Cc1cc(NS(=O)(=O)c2ccc(Nc3nc(-c4ccc(O)cc4)cs3)cc2)no1	nt	nt	nt	86	103
CCOC(=O)C1=C(CC)Nc2ccccc2N=C1NC(=O)Cn1cnc2ccccc2c1=O	100	97	103	79	74
COc1cccc(/C=N/Nc2cc(-n3nc(C)cc3-c3ccccc3)ncn2)c1O	nt	nt	nt	3.8*	3.5*
COc1ccc(OC)c(C(c2nnnn2C2CCCC2)N2CCN(c3ccccc3)CC2)c1 (stereo unspecified)	116	91	95	74	80
CC1(C)Cc2c(sc3nc(-c4ccccc4)oc(=O)c23)CO1	nt	nt	nt	90	86
Cc1nc(NC(=O)c2ccccc2)sc1-c1csc(NCc2ccco2)n1	67	18*	88	68	83
COc1ccc(Nc2ncnc3c2cnn3-c2ccccc2)cc1OC	90	37*	112	91	102
Cn1c(NC(=O)c2ccc(S(=O)(=O)N3CCOCC3)cc2)cc(=O)n(C)c1=O	nt	nt	nt	89	96
O=C(Cc1ccc2c(c1)CCCC2)Nc1ccc2ccccc2c1	nt	nt	nt	87	78
Cc1cccc(C(=O)N[C@H](C(=O)Nc2nccs2)C(C)C)c1	nt	nt	nt	87	87
Cc1ccc(C)c(C(=O)CN2C(=O)c3ccccc3S2(=O)=O)c1	97	95	101	92	89
Cc1nn(C)c(C)c1CNC(=O)c1cc2n(n1)C(C(F)(F)F)CC(c1cccs1)N2 (stereo unspecified)	101	93	99	84	96
Cc1ccc(NC(=O)COc2ccc(/C=N/NC(=O)CSCc3ccccc3)cc2)cc1	nt	nt	nt	83	95
COc1ccc(Cn2c(SCc3ccccc3C)nc3cc(OC)c(OC)cc3c2=N)cc1	nt	nt	nt	1.6*	1.1*
SMILES	HUVEC prolif 384	H69AR growth 86K	Lung fibro prol	bCat KO growth	PTEN del growth
COc1cccc2sc(Nc3nnc(-c4ccccc4Cl)o3)nc12	2.4*	27*	41*	10	12
COc1ccc(Nc2ccc(N3C(=O)CCCC3=O)cc2[N+](=O)[O-])c(OC)c1	nt	nt	nt	100	90
CN1CCN(c2nc(-c3ccccc3)nc3c2oc2ccccc23)CC1	24*	87	84	nt	nt
Cc1ccc(NCCC(=O)c2ccc(Br)cc2)cc1	nt	nt	nt	89	105
CCOc1cc(C(=O)N/N=C/C(Br)=C/c2ccccc2)cc(OCC)c1OCC	nt	nt	nt	14	2.3*
CCOC(=O)c1cc2sc(C)cc2n1CC(=O)NCc1ccc(F)cc1	67	30*	95	96	86
CCN1CCCC1CNC(=O)C1CCN(Cc2nc(-c3cccc(Br)c3)oc2C)CC1 (stereo unspecified)	18*	52	29*	4.7*	6
FC(F)(F)c1nnc(-c2ccccc2)nc1Sc1ccccc1	nt	nt	nt	1.6*	1.3*
CCOc1ccc(Br)cc1S(=O)(=O)Nc1nc(CN2CCOCC2)nc2sc(C)c(C)c12	84	34*	98	98	91
COc1ccc(-c2noc(-c3ccc(Br)o3)n2)cc1OC	29*	81	88	103	107
Cc1c(-c2nnc(SCC(=O)O)n2-c2ccccc2Br)nnn1-c1ccccc1	nt	nt	nt	96	94
O=C1C2CCCCC2C(=O)N1c1ccc(NC2CCCCC2)c([N+](=O)[O-])c1 (stereo unspecified)	nt	nt	nt	84	90
c1ccc(C2=Nn3c(nnc3-c3ccncc3)SC2)cc1	77	81	106	72	71
CCOC(=O)C1=C(CN2CCCCC2)NC(=O)NC1c1cc(C)ccc1C (stereo unspecified)	109	74	103	89	92
Cn1c(=O)c(C(=O)Nc2cnccn2)c(O)c2ccccc21	98	0.6*	104	nt	nt
Cn1c(N)c(S(=O)(=O)c2ccc(Br)cc2)c2nc3ccccc3nc21	63	13*	97	77	84
Cc1ccc(/C=C/C(=O)Nc2nc3ccccc3[nH]2)cc1	nt	nt	nt	69	68
Cn1c(=O)c(C(=O)Nc2ncccc2O)c(O)c2ccccc21	98	86	99	82	94
CC1CCN(c2nc(Cl)nc(Nc3ccc([N+](=O)[O-])cc3)n2)CC1	nt	nt	nt	2.2*	13
S=C(Nc1ccc(Br)cc1)NC1CCCC1	nt	nt	nt	83	85
CCOC(=O)c1cc(C)n(Cc2ccc(OCC)c(OC)c2)c1C	94	89	85	72	86
CCOc1cccc(NC(=O)C2CC(=O)N(C)C(=Nc3ccccc3)S2)c1 (stereo unspecified)	73	21*	94	54	57
COc1ccc(N(C(=O)c2ccco2)S(=O)(=O)c2ccccc2)cc1	nt	nt	nt	82	72
O=c1c2ccccc2nc2c3ccccc3c(NCCN3CCOCC3)nn12	36	19*	33*	1.9*	2.5*
CC(C)Cc1cc(C(=O)Nc2cc(C(F)(F)F)ccc2Cl)no1	118	78	92	80	87
SMILES	HUVEC prolif 384	H69AR growth 86K	Lung fibro prol	bCat KO growth	PTEN del growth
CCc1ccc(C2NC(=S)NC3=C2C(=O)N(c2ccccc2OC)C(c2ccc(CC)cc2)N3)cc1 (stereo unspecified)	nt	nt	nt	75	71
COc1ccc(Cl)cc1-c1nc(-c2ccc(NC(=O)c3cccs3)cc2)no1	nt	nt	nt	3.3*	2.5*
O=C(Nc1nc2ccc(S(=O)(=O)N3CCCC3)cc2s1)c1ccco1	nt	nt	nt	105	106
O=c1c2ccccc2nc(-c2ccccc2)n1Cc1ccc(Cl)cc1	nt	nt	nt	67	62
CC(/C=C/c1ccc2c(c1)OCO2)=N\NC(=O)c1cccc([N+](=O)[O-])c1	31	7.3*	28*	88	83
CCOc1ccc2c(c1)-c1c(ssc1=S)C(C)(C)N2C	77	32*	97	78	79
Cc1nc2ccccc2c2c1C(=O)N(C(C)C)C2=O	104	94	107	90	91
O=C(NC1CCCCC1)Sc1ccc(Cl)cc1	62	36*	83	66	33
